In the library only some 1.6% were active in any assay of this set; here they are far more common.
SKN-1 block = suppressors of acrylamide-induced Pgst-4::GFP reporter in worms, primary screen, SKN-1 inhibitor project, whole organism, uHTS, GFP/RFP fluorescence ratio, strain VP596; C. elegans VP596 Pgst-4::GFP/RFP ratio, 24 h; inhibition, % at 21.8 µM; 0.49% of 360,000 active; AID 624304, 2012;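 active = interference check ratio from 0.5 to 1.5 plus GFP to RFP signal ratio inhibition reaching or exceeding a fixed threshold, cut at about 30% in these data, passing the limit was not always enough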
TbMetRS inhib = T. brucei MetRS inhibitors, primary screen, biochemical, luminescence | methionyl-tRNA synthetase (Trypanosoma brucei brucei) | purified T. brucei MetRS, ATP depletion, Kinase-Glo luminescence | inhibition, % at 11.9 µM | 0.4% of 360,000 active;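 active = inhibition above a per-plate cutoff of the control wells' mean inhibition plus 3 SD, cut at about 5.5% in these data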;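 also: 0% = DMSO wells median and 100% = median of wells with control inhibitor compound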
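Material: parasite MetRS enzyme / Replication: singlicate, one well per compound / Signal: luminescence of leftover ATP / Schedule: 2 h aminoacylation at 25 °C after 15 min preincubation / Medium: HEPES-MgCl2-KCl buffer plus DTT, spermine, BSA, pyrophosphatase / Doses: 11.9 µM single point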
Rin1 Abl inh = inhibitors of Rin1-Abl protein binding, primary screen, biochemical, TR-FRET; inhibition, % at 7.35 µM; AID 588664, 2011; 0.4% of 360,000 active; Tyrosine-protein kinase ABL1 (Homo sapiens) + Ras and Rab interactor 1 (Homo sapiens), …; in the data active = inhibition above about 5%, passing the limit was not always enough
Target sequence (P00519 whole entry, looked up): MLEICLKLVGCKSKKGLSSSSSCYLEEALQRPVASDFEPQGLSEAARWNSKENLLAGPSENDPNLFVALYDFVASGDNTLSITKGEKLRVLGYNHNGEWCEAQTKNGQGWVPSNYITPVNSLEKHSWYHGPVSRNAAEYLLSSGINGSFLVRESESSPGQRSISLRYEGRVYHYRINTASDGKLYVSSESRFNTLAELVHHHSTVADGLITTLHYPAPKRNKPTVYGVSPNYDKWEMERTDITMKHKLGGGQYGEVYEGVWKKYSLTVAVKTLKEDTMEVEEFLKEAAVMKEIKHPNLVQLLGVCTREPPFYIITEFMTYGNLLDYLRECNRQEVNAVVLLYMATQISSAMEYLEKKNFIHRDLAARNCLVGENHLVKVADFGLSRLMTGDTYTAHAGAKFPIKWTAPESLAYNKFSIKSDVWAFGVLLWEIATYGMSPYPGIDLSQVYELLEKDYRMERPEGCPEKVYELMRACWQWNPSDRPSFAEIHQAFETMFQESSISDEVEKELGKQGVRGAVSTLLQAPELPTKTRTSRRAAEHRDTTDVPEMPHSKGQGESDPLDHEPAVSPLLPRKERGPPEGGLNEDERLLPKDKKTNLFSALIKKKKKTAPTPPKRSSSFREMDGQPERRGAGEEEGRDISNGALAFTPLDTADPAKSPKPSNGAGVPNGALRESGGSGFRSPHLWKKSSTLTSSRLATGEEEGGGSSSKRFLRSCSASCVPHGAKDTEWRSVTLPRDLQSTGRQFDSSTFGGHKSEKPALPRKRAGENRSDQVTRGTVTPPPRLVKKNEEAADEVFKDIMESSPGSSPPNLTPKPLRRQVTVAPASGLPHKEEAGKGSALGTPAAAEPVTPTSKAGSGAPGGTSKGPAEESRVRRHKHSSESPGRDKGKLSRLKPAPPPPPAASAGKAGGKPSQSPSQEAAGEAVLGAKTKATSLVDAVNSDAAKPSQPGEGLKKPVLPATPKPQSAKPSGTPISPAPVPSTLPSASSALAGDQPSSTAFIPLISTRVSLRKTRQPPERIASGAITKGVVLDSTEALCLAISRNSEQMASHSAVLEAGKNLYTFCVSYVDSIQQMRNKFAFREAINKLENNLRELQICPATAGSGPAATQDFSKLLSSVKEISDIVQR
Target sequence (Q13671 whole entry, looked up): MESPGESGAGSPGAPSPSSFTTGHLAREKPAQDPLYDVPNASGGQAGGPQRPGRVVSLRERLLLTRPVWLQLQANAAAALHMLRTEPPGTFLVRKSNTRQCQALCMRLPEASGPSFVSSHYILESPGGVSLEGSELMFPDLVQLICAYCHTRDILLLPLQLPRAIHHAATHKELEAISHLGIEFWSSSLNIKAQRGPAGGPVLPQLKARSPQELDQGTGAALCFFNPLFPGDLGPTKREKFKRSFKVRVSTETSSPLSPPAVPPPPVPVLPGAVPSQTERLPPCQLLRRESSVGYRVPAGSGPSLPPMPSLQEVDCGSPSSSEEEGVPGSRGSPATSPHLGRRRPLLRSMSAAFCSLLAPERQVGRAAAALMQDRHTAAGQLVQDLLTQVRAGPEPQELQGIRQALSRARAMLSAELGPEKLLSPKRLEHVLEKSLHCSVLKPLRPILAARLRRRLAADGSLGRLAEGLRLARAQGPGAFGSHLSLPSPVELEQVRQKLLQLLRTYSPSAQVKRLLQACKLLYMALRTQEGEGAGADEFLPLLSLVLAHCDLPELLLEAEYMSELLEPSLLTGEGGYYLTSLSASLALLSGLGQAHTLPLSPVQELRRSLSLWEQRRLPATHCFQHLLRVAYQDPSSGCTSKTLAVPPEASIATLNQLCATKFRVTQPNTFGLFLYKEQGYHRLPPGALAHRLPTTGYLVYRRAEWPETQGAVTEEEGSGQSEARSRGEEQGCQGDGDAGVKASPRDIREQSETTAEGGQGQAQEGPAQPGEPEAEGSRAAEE
MT1-MMP act inh = blockers of MT1-MMP proenzyme processing, primary screen, HT1080 RFP-PRO-GFP cells, GFP/RFP fluorescence; Matrix metalloproteinase-14 (Homo sapiens), P50281; GFP/RFP ratio fluorescence, overnight; percent of plate control window, DMSO zero; GFP/RFP ratio change, % at 20 µM; 0.061% of 360,000 active; AID 651647, 2012;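 active = GFP/RFP ratio change of at least 30% with cell ATP level not reduced by more than half and red fluorescence within 50% of control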
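Assay system – RFP-PRO-GFP reporter HT1080 cells · Compound dosing – single dose of 20 µM compound, 1% DMSO final · Incubation – overnight compound exposure at 37 °C · Measure – GFP/RFP fluorescence ratio · Benchmarks – DMSO wells and RFP-L50D-GFP cells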
Arrestin-AP2 inh = inhibitors of beta-arrestin/AP2 binding, primary screen, biochemical, GPCR trafficking, flow cytometry; 0.31% of 340,000 active; beta-arrestin 1 C-terminal peptide binding to AP2 beta2-adaptin appendage (human); FITC-arrestin peptide / GST-AP2 beads; AP2 beta2 appendage carries R879A mutation; inhibition, % at 10 µM;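 active = inhibition above a set limit, near 3 SD of compounds lacking own fluorescence, cut at about 54% in these data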;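 also: plate controls were DMSO wells for no effect and 5 µM unlabelled arrestin peptide for full effect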
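Material – GST-tagged AP2 beta2-adaptin appendage (R879A) on 4 µm glutathione beads · Probe or stimulus – fluorescein-tagged arrestin peptide at 50 nM final · Timing – 12 min plus 1 h, RT · Detection – bead flow cytometry, FITC channel · Read-out basis – inhibition as reduced fluorescein signal on beads, percent · Medium – PBS plus Tween 20 (0.05%) and BSA (0.1%)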
The depositor's hits bear a star; · = not tested or not shown.

SMILES	SKN-1 block	TbMetRS inhib	Rin1 Abl inh	MT1-MMP act inh	Arrestin-AP2 inh
O=[N+]([O-])c1ccc2nc(N3CCCC3)sc2c1	39*	0	-5	2	-30
Clc1ccccc1/C=C/c1ccnc2ccccc12	35*	2	0	-4	0
Cc1cc(Cn2nnc(-c3ccc(Br)cc3)n2)cc(C)c1O	-7	0	-1	4	3
COc1ccc(C(C(=O)NC2CCCCC2)N(Cc2cccs2)C(=O)Cc2c[nH]c3ccccc23)cc1 (stereo not given)	39*	0	-4	-8	5
CCN(CC)C(=O)Oc1ccc(Br)c2ccccc12	37*	1	-12	-1	5
CC(CCC(C)C(C)(C)C)[C@@H]1CC[C@H]2C3C[C@H](OS(O)(=S)=S)[C@H]4C[C@H](OS(O)(=S)=S)[C@@H](OS(O)(=S)=S)C[C@]4(C)[C@H]3CC[C@]12C (stereo not given in full) (tested in a mixture with another compound)	13	16*	3	13	36
O=C(CSc1nnc(C2CC2)n1C1CC1)N1CCN(c2ccc(O)cc2)CC1	-12	0	4	3	·
COC(=O)Cn1ccnc1[N+](=O)[O-]	-20	0	2	-4	·
Cc1csc(NC(=O)CSC2=NCCS2)n1	-16	0	2	1	22
O=C(COc1ccc(Cl)cc1Br)NCC(c1ccco1)N1CCCC1 (stereo not given)	-2	0	1	3	-6
O=C(c1ccc(Br)cc1)c1cc([N+](=O)[O-])ccc1N1CCOCC1	65*	-1	2	1	11
O=C(Nc1ccc(F)cc1)C(c1cccc(F)c1)N1CCN(c2ccncc2)CC1 (stereo not given)	3	0	·	1	·
O=C(O)CN1C(=O)C2C3CC(C2C1=O)C1C(c2ccc(F)cc2)c2sc(=O)[nH]c2SC31 (stereo not given)	48*	0	0	2	47
O=C1CC(=O)N(C2CCCCC2)C(=O)N1c1ccccc1S(=O)(=O)Oc1ccccc1	13	-1	4	-11	·
CCN1C(=O)[C@H]2[C@@H](c3ccc(C(F)(F)F)cc3)N[C@]3(CCCN(CC4CCCCC4)C3=O)[C@H]2C1=O	-11	0	4	-1	·
Cc1ccc(C)c(C(=O)OCC(=O)Nc2cccc(S(=O)(=O)NC3=NCCCCC3)c2)c1	1	0	-1	-2	4
CN(C)c1cc[n+](CCC(=O)Nc2cccc([N+](=O)[O-])c2N)cc1	5	1	-8	-2	6
O=C(c1cc(COc2ccc(F)cc2Cl)on1)N1CC2C[C@@H]3CC1C[C@H](C2)C3	35*	0	5	-3	-17
Clc1ccc(OCc2cnc(Cl)s2)cc1	61*	0	4	2	2
CCOC(=O)c1ccc(Nc2nnc(C(C)(C)C)c(=O)[nH]2)cc1	37*	-1	-4	·	3
COC(=O)C1C2CC3c4[nH]c5cc(OC)ccc5c4CCN3CC2CC(OC(=O)CC(C)=O)C1OC (stereo not given)	47*	0	-2	-56	-13
Cc1ccccc1-c1cnc(C(O)c2ccc(F)cc2C)[nH]1 (stereo not given)	-2	0	3	6	·
O=C1CC[C@@H](C(=O)N2CSC[C@@H]2C(=O)Nc2cccc(C(F)(F)F)c2)N1	8	0	-1	-6	·
CC(C)[C@@H](NC(=O)OC(C)(C)C)c1cc(C(=O)c2c(-c3ccccc3)[nH]c3ccccc23)c(N)s1	11	-1	·	-31	·
O=C(Nc1ccc(Br)cc1)c1cccc2c1C(=O)N(C1CCCCC1)C2	9	0	-4	1	11
C#Cc1ccc2c(c1)COc1c3ccccc3nn1-2	48*	0	0	2	6
CCCNc1ncnc2[nH]ncc12	24	0	4	-6	14
O=[N+]([O-])c1cccc(-c2csc(Nc3ccccc3)n2)c1	35*	-1	-1	-1	17
